Consider 5 compounds from ChEMBL document CHEMBL3259792 (Eur J Med Chem, 2014).

Data set [1] deals with Human immunodeficiency virus 1. The experiment in a line: Antiviral activity against HIV1 harboring reverse transcriptase K103N mutant infected in human MT4 cells assessed as inhibition of virus-induced cell death measured after 5 days of infection by MTT method. It counts as functional, organism-based. Conditions: Human immunodeficiency virus 1, MT4, 120 h. In outline: (§1)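 MT-4 cells infected with the named NNRTI-resistant HIV-1 RT mutant strain, in the presence of a range of compound concentrations. Viable cells counted at day 5 post-infection by tetrazolium (MTT) colorimetry. […] Mean of 2–3 independent experiments, each in triplicate.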
Background: Tetrazolium dyes change colour on reduction, which living cells bring about.

The target of data set [2] is Human immunodeficiency virus type 1 reverse transcriptase (Human immunodeficiency virus 1, UniProt Q72547, K103N). Put plainly: Inhibition of HIV1 wild-type reverse transcriptase K103N mutant using [3H]dTTP by scintillation counting.
Data set [3] relates to Human immunodeficiency virus 1. The experiment in a line: Antiviral activity against HIV1 harboring reverse transcriptase Y181C mutant infected in human MT4 cells assessed as inhibition of virus-induced cell death measured after 5 days of infection by MTT method. Format: functional, organism-based. The note with it: Human immunodeficiency virus 1, MT4, 120 h. In outline:
as §1

Data set [4] relates to Human immunodeficiency virus 1. The experiment in a line: Antiviral activity against HIV1 NL4.3 infected in human MT4 cells assessed as inhibition of virus-induced cell death measured after 5 days of infection by MTT method. It counts as functional, organism-based. The note with it: Human immunodeficiency virus 1, NL4.3, MT4, 120 h. In outline:
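Lymphoid MT-4 cells (NIH AIDS Reagent Program) infected with HIV-1 NL4-3 in the presence of varying compound concentrations. On day 5 post-infection, viable cells were counted by MTT tetrazolium colorimetry. EC₅₀ = concentration inhibiting virus-induced cell death by 50%. Means of two to three independent experiments, each in triplicate.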

Data set [5] relates to Human immunodeficiency virus 1. The experiment in a line: Ratio of EC50 for HIV1 harboring reverse transcriptase K103N/Y181C double mutant to EC50 for wild type HIV1 NL4.3. Format: functional. In outline:
(§2)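 Fold change is the EC50 against the named mutant strain divided by the EC50 against wild-type HIV-1 NL4-3. […] Means of 2–3 independent experiments in triplicate.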

Data set [6] relates to Human immunodeficiency virus 1. Put plainly: Antiviral activity against HIV1 harboring reverse transcriptase […] mutant infected in human MT4 cells assessed as inhibition of virus-induced cell death measured after 5 days of infection by MTT method. Conditions: Human immunodeficiency virus 1, MT4, 120 h. It counts as functional, organism-based. In outline: as §1
Data set [7] is described as follows: Cytotoxicity against human MT4 cells assessed as cell viability by MTT assay. It counts as cell-based. In outline:
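Mock-infected MT-4 cells exposed to a range of compound concentrations. Viable cells measured by MTT colorimetry at day 5. CC₅₀ = concentration causing 50% death of non-infected cells. Means of two to three independent experiments, each in triplicate.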

The target of data set [8] is T1, Human immunodeficiency virus type 1 reverse transcriptase (Human immunodeficiency virus 1, UniProt Q72547). Put plainly: Inhibition of HIV1 wild-type reverse transcriptase Y181I/Y181C mutant using [3H]dTTP by scintillation counting.
The test system of data set [9] is Human immunodeficiency virus 1. Put plainly: Ratio of EC50 for HIV1 harboring reverse transcriptase Y181C mutant to EC50 for wild type HIV1 NL4.3. Format: functional. In a few lines: as §2
In data set [10] the test system is Human immunodeficiency virus 2. The experiment in a line: Antiviral activity against HIV-2 ROD infected in human CEM cells assessed as protection of cells monitored by giant cell formation by microscopy. Format: functional, organism-based. Conditions: Human immunodeficiency virus 2, ISOLATE ROD, CCRF-CEM. In a few lines:
(§3)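 Human CEM cultures (~3 × 10⁵ cells/mL) infected with ~100 CCID₅₀ per mL of HIV-1 IIIB or HIV-2 ROD, seeded with serial compound dilutions. Incubated 4 days at 37 °C; syncytium (giant cell) formation scored by microscopy. EC₅₀ = concentration protecting cells from viral cytopathicity by 50%. Means of two to three independent experiments, each in triplicate.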

Data set [11] deals with T1, Human immunodeficiency virus type 1 reverse transcriptase. Put plainly: Inhibition of HIV1 wild-type reverse transcriptase using [3H]dTTP by scintillation counting.
For data set [12], the system named is Human immunodeficiency virus 1. Put plainly: Antiviral activity against HIV1 harboring reverse transcriptase K103N/Y181C double mutant infected in human MT4 cells assessed as inhibition of virus-induced cell death measured after 5 days of infection by MTT method. Conditions: Human immunodeficiency virus 1, MT4, 120 h. Format: functional, organism-based. In outline: as §1

The subject of data set [13] is Human immunodeficiency virus 1. Put plainly: Antiviral activity against HIV1 3B infected in human CEM cells assessed as protection of cells monitored by giant cell formation by microscopy. It counts as functional, organism-based. The note with it: Human immunodeficiency virus 1, 3B, CCRF-CEM. In a few lines: as §3
The test system of data set [14] is Human immunodeficiency virus 1. Put plainly: Ratio of EC50 for HIV1 harboring reverse transcriptase […] mutant to EC50 for wild type HIV1 NL4.3. Format: functional. In outline:
as §2

Data set [15] is described as follows: Selectivity index, ratio of CC50 for human MT4 cells to EC50 for HIV1 NL4.3 infected in human MT4 cells. Conditions: read-out: Ratio CC50/EC50. It counts as toxicity, cell-based. In a few lines:
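Ratio CC₅₀/EC₅₀. CC₅₀ is from mock-infected MT-4 cells and EC₅₀ from HIV-1 NL4-3-infected MT-4 cells, both read by MTT at day 5 post-infection.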

For data set [16], the system named is Human immunodeficiency virus 1. Put plainly: Ratio of EC50 for HIV1 harboring reverse transcriptase K103N mutant to EC50 for wild type HIV1 NL4.3. It counts as functional. In outline:
as §2

The target in data set [17] is Human immunodeficiency virus type 1 reverse transcriptase (Human immunodeficiency virus 1, UniProt Q72547, L100I). Put plainly: Inhibition of HIV1 wild-type reverse transcriptase L100I mutant using [3H]dTTP by scintillation counting. In outline:
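RNA-dependent DNA polymerase activity of recombinant RT (2–4 nM) on poly(rA)/oligo(dT) 10:1 with [3H]dTTP (1 Ci/mmol). Incubation at 37 °C. Acid-insoluble radioactivity collected on GF/C filters after 5% cold TCA, counted by scintillation.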

Some results are limits rather than exact numbers.

Regarding `Cc1cc(C)cc(CNC(=O)c2[nH]c3ccc(Cl)cc3c2S(=O)(=O)c2cc(C)cc(C)c2)c1`, the EC50 (as a rule, the concentration at which the effect is half-maximal) was 180 nM in data set [1]; greater than 2000 nM in data set [3]; 4.2 nM in [4]; 65 nM in data set [6]; greater than 2000 nM in data set [10]; greater than 51800 nM in data set [12]. Also, the EC50 in [13] amounted to 28 nM. Further, the IC50 (commonly the concentration that gives 50% inhibition) in data set [2] is greater than 20000 nM; in data set [8] it was greater than 20000 nM; in data set [11], 7000 nM; in data set [17], 5900 nM. In addition, the “Ratio EC50” value in data set [5] is on record as greater than 12332; in [9], greater than 476; in [14], 15; in [16], 43. Also, the CC50 (usually the concentration that lowers cell viability or growth by half) in data set [7] is greater than 52000 nM. In addition, in [15], the selectivity ratio was greater than 12400.
On to `Cc1cc(C)cc(S(=O)(=O)c2c(C(=O)NCCc3ccccc3Cl)[nH]c3ccc(Cl)cc23)c1`, for which the EC50 in [1] was 37 nM; in data set [3], 250 nM; in data set [4] it was 4 nM; in data set [6], 24 nM; in data set [10], greater than 10000 nM; in data set [12], 45000 nM. Besides, the EC50 in data set [13] amounted to 9.4 nM. Further, the IC50 is 3140 nM in [2], greater than 20000 nM in data set [8], 131 nM in data set [11] and 270 nM in data set [17]. Moreover, the “Ratio EC50” value was determined as 11243 in data set [5], 63 in data set [9], 6 in data set [14] and 9.3 in data set [16]. Further, in [7], the CC50 worked out at 45000 nM. For the same compound, in data set [15], the selectivity ratio amounted to 11200.
As to `Cc1cc(C)cc(S(=O)(=O)c2c(C(=O)NCCc3cccc(Cl)c3)[nH]c3ccc(Cl)cc23)c1`, the EC50 was 180 nM in data set [1]; 870 nM in data set [3]; 4 nM in data set [4]; 31 nM in data set [6]; greater than 10000 nM in data set [10]; 29100 nM in data set [12]. Moreover, the EC50 in [13] stood at 11 nM. For the same compound, the IC50 in data set [2] was 5940 nM; in data set [8] it was greater than 20000 nM; in [11], 83 nM; in data set [17], 10 nM. The “Ratio EC50” value in data set [5] was determined as 7274; in [9], 218; in [14] it was 7.8; in data set [16], 45. Besides, the CC50 in data set [7] was 29100 nM. In addition, the selectivity ratio in data set [15] is 7270.
`Cc1cc(C)cc(S(=O)(=O)c2c(C(=O)NCCc3ccc(Cl)cc3)[nH]c3ccc(Cl)cc23)c1`: the EC50 is no less than 2000 nM in data set [1]; 1700 nM in [3]; 53.8 nM in data set [4]; 190 nM in data set [6]; greater than 10000 nM in data set [10]; 32400 nM in data set [12]. The 50% effective concentration (EC50) in data set [13] was determined as 68 nM. The IC50 is 60 nM in data set [2], greater than 20000 nM in data set [8], 89 nM in [11] and 960 nM in data set [17]. The “Ratio EC50” value in [5] is 602; in data set [9], 36; in [14], 3.5; in data set [16], “>=37”. The 50% cytotoxic concentration (CC50) in data set [7] was 32400 nM. For the same compound, the selectivity ratio in data set [15] was 602.
`Cc1cccc(CCNC(=O)c2[nH]c3ccc(Cl)cc3c2S(=O)(=O)c2cc(C)cc(C)c2)c1`: the EC50 is 260 nM in [1]; 1200 nM in data set [3]; 6.2 nM in data set [4]; 31 nM in data set [6]; greater than 25000 nM in [10]; greater than 51900 nM in data set [12]. Further, in [13], the EC50 was determined as 7.3 nM. Moreover, the IC50 in data set [2] was greater than 20000 nM; in data set [8], greater than 20000 nM; in data set [11] it was 190 nM; in data set [17], 1300 nM. In addition, the “Ratio EC50” value is recorded as greater than 8383 in [5], 194 in data set [9], 5 in data set [14] and 42 in data set [16]. Further, in [7], the CC50 is greater than 52000 nM. Besides, the selectivity ratio in data set [15] is greater than 8380.
